In PMC7547215 (Proceedings of the National Academy of Sciences of the …, 2020):
Where two headings read alike, the source gives them in different places.

Experiments:
murine IRE1 = murine IRE1 (Mus musculus, UniProt Q9EQY0); assay: Fluorescence-based IRE1 endoribonuclease cleavage assay; format: biochemical
porcine RNase L [1] = target: T1, porcine RNase L (Sus scrofa, UniProt A5H025); assay: Fluorescence-based RNase L endoribonuclease cleavage assay; format: biochemical
T1 sequence (A5H025 1-743): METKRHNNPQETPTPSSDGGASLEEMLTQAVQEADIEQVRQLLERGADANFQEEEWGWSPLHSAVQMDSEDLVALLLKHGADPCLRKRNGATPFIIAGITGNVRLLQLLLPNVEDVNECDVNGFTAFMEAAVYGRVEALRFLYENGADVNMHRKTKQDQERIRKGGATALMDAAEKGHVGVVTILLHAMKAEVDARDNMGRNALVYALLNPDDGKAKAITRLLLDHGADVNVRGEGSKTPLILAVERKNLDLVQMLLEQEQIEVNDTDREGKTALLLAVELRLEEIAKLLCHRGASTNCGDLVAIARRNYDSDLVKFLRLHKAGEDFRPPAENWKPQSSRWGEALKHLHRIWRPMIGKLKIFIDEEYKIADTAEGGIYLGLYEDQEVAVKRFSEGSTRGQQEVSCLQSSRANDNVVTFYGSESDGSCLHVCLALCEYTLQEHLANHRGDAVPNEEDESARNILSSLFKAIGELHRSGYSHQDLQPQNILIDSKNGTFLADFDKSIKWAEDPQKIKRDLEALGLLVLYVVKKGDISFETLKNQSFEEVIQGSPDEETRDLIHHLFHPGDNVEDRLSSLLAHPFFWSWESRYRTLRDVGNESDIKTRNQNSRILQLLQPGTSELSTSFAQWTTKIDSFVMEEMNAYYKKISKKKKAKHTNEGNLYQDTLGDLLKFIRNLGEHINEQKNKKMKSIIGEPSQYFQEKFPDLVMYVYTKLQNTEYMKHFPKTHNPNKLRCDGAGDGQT

porcine RNase L H680N = assay: Differential scanning fluorimetry; format: binding
[2] = target: T2, RNase L in human A549 cells (Homo sapiens, UniProt Q05823); assay: rRNA cleavage after pIC transfection in A549 cells; format: cell-based
T2 sequence (Q05823 1-741): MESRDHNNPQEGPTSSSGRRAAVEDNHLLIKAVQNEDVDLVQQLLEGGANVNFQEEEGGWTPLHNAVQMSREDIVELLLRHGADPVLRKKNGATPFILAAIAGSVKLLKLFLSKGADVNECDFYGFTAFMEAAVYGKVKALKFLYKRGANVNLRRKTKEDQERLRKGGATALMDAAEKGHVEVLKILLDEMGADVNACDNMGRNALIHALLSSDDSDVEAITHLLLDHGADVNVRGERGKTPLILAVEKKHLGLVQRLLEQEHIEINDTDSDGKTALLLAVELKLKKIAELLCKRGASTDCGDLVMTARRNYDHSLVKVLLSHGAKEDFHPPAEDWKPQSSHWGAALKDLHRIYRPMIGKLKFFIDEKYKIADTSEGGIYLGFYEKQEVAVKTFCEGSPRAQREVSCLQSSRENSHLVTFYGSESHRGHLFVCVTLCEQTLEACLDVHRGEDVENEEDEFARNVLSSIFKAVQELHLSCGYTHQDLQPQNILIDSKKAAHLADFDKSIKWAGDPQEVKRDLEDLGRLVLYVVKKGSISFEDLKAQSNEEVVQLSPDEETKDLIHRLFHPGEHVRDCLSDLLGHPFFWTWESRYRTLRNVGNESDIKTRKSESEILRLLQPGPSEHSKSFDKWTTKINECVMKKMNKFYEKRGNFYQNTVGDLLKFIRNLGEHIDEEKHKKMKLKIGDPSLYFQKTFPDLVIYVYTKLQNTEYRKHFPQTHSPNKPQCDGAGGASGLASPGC

glycogen phosphorylase b = conditions: read-out: IC50, glycogen phosphorylase b; cited from earlier work
A549 cells = assay: Cell survival; format: cell-based, human; conditions: up to 25 μM (SU 3 to 25 μM), over 30 h
How it was run: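 Human A549 cells cultured with test compound across a concentration series. Dye-labelled cells imaged in real time, and percent survival calculated. Mean ± SD of three survival profiles.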

porcine RNase L [3] = target: T1, porcine RNase L; assay: BODIPY-ATP fluorescence polarization binding/competition assay
Human CK2a = Human CK2a (Homo sapiens, UniProt P68400); assay: In vitro inhibition of CK2α kinase activity; format: biochemical
[4] = test system: casein kinase IIalpha (CK2α); conditions: cited from earlier work
RNase L [5] = conditions: read-out: IC50, ribonuclease activity of RNase L in vitro; cited from earlier work
RNase L [6] = conditions: cited from earlier work

Sequence of murine IRE1 (Q9EQY0 21-977): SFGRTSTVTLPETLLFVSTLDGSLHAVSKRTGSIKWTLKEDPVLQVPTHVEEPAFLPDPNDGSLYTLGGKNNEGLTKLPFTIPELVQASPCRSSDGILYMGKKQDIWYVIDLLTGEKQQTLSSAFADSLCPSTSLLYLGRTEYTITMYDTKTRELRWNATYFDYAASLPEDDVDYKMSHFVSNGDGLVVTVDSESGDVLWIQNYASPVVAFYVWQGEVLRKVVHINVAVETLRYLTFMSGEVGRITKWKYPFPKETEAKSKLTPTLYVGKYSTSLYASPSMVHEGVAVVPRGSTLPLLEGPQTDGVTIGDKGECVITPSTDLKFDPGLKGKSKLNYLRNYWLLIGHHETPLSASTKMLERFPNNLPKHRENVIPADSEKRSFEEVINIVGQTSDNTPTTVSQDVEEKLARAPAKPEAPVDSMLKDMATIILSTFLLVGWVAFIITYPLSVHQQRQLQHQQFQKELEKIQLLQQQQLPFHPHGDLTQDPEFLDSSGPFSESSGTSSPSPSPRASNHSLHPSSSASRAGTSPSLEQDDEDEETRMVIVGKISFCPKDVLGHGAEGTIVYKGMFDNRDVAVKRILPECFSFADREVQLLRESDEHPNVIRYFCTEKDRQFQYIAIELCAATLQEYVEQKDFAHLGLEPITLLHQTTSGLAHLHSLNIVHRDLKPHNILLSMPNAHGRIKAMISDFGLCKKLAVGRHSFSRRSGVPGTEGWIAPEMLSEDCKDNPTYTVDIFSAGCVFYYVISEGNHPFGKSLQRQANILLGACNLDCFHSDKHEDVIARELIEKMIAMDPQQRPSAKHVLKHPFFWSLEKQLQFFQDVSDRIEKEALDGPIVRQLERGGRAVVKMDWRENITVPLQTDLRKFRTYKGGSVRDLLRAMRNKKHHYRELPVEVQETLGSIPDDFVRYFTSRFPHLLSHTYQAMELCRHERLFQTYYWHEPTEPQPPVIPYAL
Sequence of Human CK2a (P68400 whole entry): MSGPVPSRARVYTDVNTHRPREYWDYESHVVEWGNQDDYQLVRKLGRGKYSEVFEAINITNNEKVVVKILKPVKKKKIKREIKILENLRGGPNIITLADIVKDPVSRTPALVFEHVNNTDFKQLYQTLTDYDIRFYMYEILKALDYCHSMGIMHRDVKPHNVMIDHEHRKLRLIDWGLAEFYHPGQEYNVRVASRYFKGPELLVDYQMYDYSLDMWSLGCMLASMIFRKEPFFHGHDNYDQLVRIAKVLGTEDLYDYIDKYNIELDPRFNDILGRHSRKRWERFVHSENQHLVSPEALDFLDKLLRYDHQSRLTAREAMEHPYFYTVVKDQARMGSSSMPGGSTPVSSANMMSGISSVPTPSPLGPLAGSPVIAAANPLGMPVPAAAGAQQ

Nc1ccc2ccc3c(N)ccc4ccc1c2c43 [1,6-diaminopyrene]
Effect on IRE1 ribonuclease activity (murine IRE1; Fig. 2): ineffective at complete inhibition | Effect on RNase L ribonuclease activity (porcine RNase L [1]; Fig. 2): ineffective at complete inhibition

Nc1ncnc2c1ncn2[C@@H]1O[C@H](COP(=O)(O)OP(=O)(O)OP(=O)(O)O)[C@@H](O)[C@H]1O [ATP]
Thermal stabilization of purified RNase L by ligand on its own (porcine RNase L H680N): pronounced stabilization | ΔTm of RNase L (porcine RNase L H680N; named ligand(s) vs RNase L alone, SI Fig. S7, listed as ATP/MgCl2): 6 ± 0.2 °C

O=c1oc2c(O)c(O)cc3c(=O)oc4c(O)c(O)cc1c4c23 [EA, ellagic acid]
Decrease in potency in cells relative to in vitro against porcine RNase L ([2]; A549 and L929 cell lines): ~1,000 fold | pIC-induced RNA cleavage pattern ([2]; A549 cells, 3 h preincubation, 12 ng/mL pIC for 2 h): progressively reduced in a concentration-dependent manner | IC50 (glycogen phosphorylase b): 3200 nM | Cytotoxicity (A549 cells): not cytotoxic | Competitive displacement of BODIPY-ATP from RNase L (porcine RNase L [3]): neither EA nor VAL could competitively displace | IC50 (murine IRE1): 270.6 ± 0.1 nM | IC50 (porcine RNase L [1]; IC50, RNase L ribonuclease activity, 10-point dose–response, commercially sourced fresh powder, Fig. 1C, mean ± SEM of four curves): 73.5 ± 0.2 nM | IC50 (Human CK2a): 419 nM | Potency of casein kinase II inhibition [4]: 20 nM | IC50 ([4]; read-out: IC50, casein kinase IIalpha (CK2α)): 40 nM

CCN(CC)CCNC(=O)c1c(C)[nH]c(/C=C2\C(=O)Nc3ccc(F)cc32)c1C [sunitinib]
Cytotoxicity (A549 cells): considerable cytotoxicity | IC50 (RNase L [5]): 1400 nM | Concentration required for the repression of RNase L cleavage activity (RNase L [6]; in cells): ~5 µM | IC50 (RNase L [6]; read-out: IC50, antiviral function of RNase L in cells): 1000 nM
